Calls of active or inactive are those of the source. The rule behind the calls is not given here.
Experiments:
[1] = Displacement of [32P]NAADP from Egg-binding protein in sea urchin egg homogenate at 6 uM after 10 mins; assay type: tissue-based, Lytechinus pictus
How it was run: (§1)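 Sea urchin egg homogenate in intracellular-like buffer. Compound in DMSO (final 1% v/v) pre-incubated 10 min at 25°C, then [32P]NAADP added to 0.3 nM. Incubated 30 min, then binding assessed by filtration; concentration range used for displacement curves.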

Pancreatic islet [2] = test: Inhibition of glucose induced mitochondrial metabolism in CD1 mouse pancreatic islets assessed as NADH and NADPH levels by fluorescence method; assay type: functional, cell-based
How it was run: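 Mouse islets pre-incubated 60 min at 37°C in 3 mM glucose. NAD(P)H fluorescence (360 nm excitation, >470 nm emission) expressed as percent of basal values within the same islet.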

Mus musculus [3] = species on record: Mus musculus; test: Inhibition of L-type calcium channel in CD1 mouse pancreatic islets at 100 uM in presence of glucose diazoxide and KCl
How it was run: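 Mouse islets in glucose (10 mM) and diazoxide (100 μM), depolarized with KCl (45 mM) with or without compound (100 μM). Ca2+ transient monitored with fura-PE3.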

[4] = (§2) Antagonistic activity at NAADP receptor in sea urchin egg homogenate assessed as inhibition of NAADP-mediated Ca2+ release using Fluo-3 staining based fluorimetric assay relative to control; assay type: functional, tissue-based, Lytechinus pictus
Lytechinus pictus [5] = test: Noncompetitive inhibition of NAADP receptor in sea urchin egg homogenate assessed as inhibition of NAADP induced Ca2+ release using Fluo-3 staining based fluorimetric assay; assay type: tissue-based
Lytechinus pictus [6] = test: Antagonistic activity at NAADP receptor in intact sea urchin eggs assessed as Inhibition of NAADP mediated Ca2+ increase at 100 uM using Oregon Green 488-BAPTA Dextran staining based by laser scanning confocal microscopy; assay type: functional
How it was run: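 Intact Lytechinus pictus eggs on polylysine-coated coverslips in artificial seawater containing compound. Eggs microinjected with Oregon Green 488 BAPTA Dextran (10 μM). NAADP (100 μM in pipette) pressure-microinjected to 1% egg volume, delivering ~1 μM. Imaged by laser-scanning confocal microscopy, 488 nm excitation, emission 530±15 nm band-pass or 510 nm long-pass.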

Lytechinus pictus [7] = test: Inhibition of cyclic ADP-ribose-induced Ca2+ release in sea urchin Egg homogenate at 100 uM using Fluo-3 staining based fluorimetric assay relative to control; values are per cent of control
Mus musculus [8] = species on record: Mus musculus; test: Binding affinity to NAADP receptor in CD1 mouse pancreatic beta cells assessed as fluorescent labeling of receptor at 60 nM after 30 mins in presence of V-type proton pump inhibitor bafilomycin A1 by confocal microscopy
How it was run: (§3)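 Mouse pancreatic beta cells imaged by confocal microscopy, compound excited at 355 nm with emission 415±30 nm. LysoTracker Red (50 nM, 20-40 min; excitation 568 nm, emission >590 nm) used as comparison. Pretreatment with bafilomycin A1 (3 μM, 15 min) or NAADP-acetoxymethyl ester (60 nM, 30 min).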

Lytechinus pictus [9] = test: Antagonistic activity at NAADP receptor in sea urchin egg homogenate assessed as inhibition of NAADP-mediated Ca2+ release at 100 uM using Fluo-3 staining based fluorimetric assay relative to control; values are per cent of control
Mus musculus [10] = species on record: Mus musculus; test: Binding affinity to NAADP receptor in CD1 mouse pancreatic beta cells assessed as fluorescent labeling of receptor at 60 nM after 30 mins by confocal microscopy; how it was run: as §3
Mus musculus [11] = species on record: Mus musculus; test: Antagonistic activity at NAADP receptor in CD1 mouse pancreatic beta cells assessed as inhibition of NAADP-mediated Ca2+ increase at 125 uM by patch clamp method; assay type: functional
How it was run: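 Mouse pancreatic beta cells voltage-clamped with a patch pipette; NAADP delivered through the pipette (50 nM in text, 100 nM in legend). Compound pre-incubated in the bathing solution. Ca2+ increases read as Ca2+-dependent current traces, compared with and without compound in the bath.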

Lytechinus pictus [12] = test: Displacement of [32P]NAADP from NAADP receptor in sea urchin egg homogenate after 5 days; assay type: tissue-based
How it was run: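 Homogenate pre-incubated 10 min with compound (10 μM) or NAADP (10 nM), then [32P]NAADP added. Samples filtered at time points up to 5 days; dissociation read as recovery of [32P]NAADP binding (100% ≈ 1,500 cpm).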

[13] = (§4) Inhibition of glucose-induced Ca2+ increase in CD1 mouse pancreatic islets preincubated for 30 mins before glucose challenge; assay type: functional, cell-based; settings: CD1, Pancreatic islet
How it was run: (§5)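 Acutely isolated mouse islets loaded with fura-PE3 AM and held in 3 mM glucose. Compound pre-incubated 30 min, then 15 mM glucose added. First peak, oscillation amplitude and plateau measured; concentration-inhibition curve gives IC50.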

Pancreatic islet [14] = test: as §4; assay type: functional, cell-based; how it was run: as §5
Lytechinus pictus [15] = test: Inhibition of IP3-induced Ca2+ release in sea urchin Egg homogenate at 100 uM using Fluo-3 staining based fluorimetric assay relative to control; values are per cent of control
Lytechinus pictus [16] = test: as §2; assay type: functional, tissue-based
[17] = Displacement of [32P]NAADP from NAADP receptor in sea urchin egg homogenate preincubated 10 mins before [32P]NAADP addition; assay type: tissue-based, Lytechinus pictus; how it was run: as §1

Structure (SMILES)	inhibition (Lytechinus pictus [16])	other results
COc1ccc(C2N[C@H](C(=O)O)Cc3c2[nH]c2ccccc32)cc1CN1CCN(c2ccccc2F)CC1 (some centres not stated)	–	Ki [1]: 6000 nM; inhibition (Pancreatic islet [2]): inactive; inhibition (Mus musculus [3]): inactive; IC50 [4]: 2000 nM; inhibition (Lytechinus pictus [5]): Active; inhibition (Lytechinus pictus [6]): Active; level, % of control (Lytechinus pictus [7]): 101%; Activity (Mus musculus [8]): Active; residual activity (Lytechinus pictus [9]): 5.4%; Activity (Mus musculus [10]): Active; inhibition (Mus musculus [11]): Active; inhibition (Lytechinus pictus [12]): Active; IC50 [13]: 3000 nM; inhibition (Pancreatic islet [14]): Dose-dependent effect; level, % of control (Lytechinus pictus [15]): 87%
COc1ccc2[nH]c(C(=O)O)c(CCNC(=O)CO/N=C3/C=C[C@@]4(C)C(=C3)CC[C@@H]3[C@H]4CC[C@]4(C)[C@H]3CC[C@]4(C)O)c2c1	Toxic	–
C[C@@H]1CCc2c(sc(NC(=O)CN3CCN(S(=O)(=O)c4ccc5c(c4)OCCO5)CC3)c2C#N)C1	inactive	–
COc1ccc(C(=O)OCC(=O)c2ccc3c(c2)-c2ccccc2C3)cc1S(=O)(=O)N1CCCc2ccccc21	Active	–
CS(=O)(=O)N(Cc1ccccc1)c1ccc(C(=O)N/N=C/c2cccc(Oc3ccccc3)c2)cc1	inactive	–
NC(=O)c1c(NC(=O)CN2CCN(S(=O)(=O)c3ccc4c(c3)OCCO4)CC2)sc2c1CCCC2	inactive	–
CC(C)(c1ccccc1)c1ccc(OC[C@@H](O)CN[C@H](Cc2ccccc2)c2nc(-c3ccccc3)no2)cc1	inactive	–
COc1ccc([C@@H]2N[C@H](C(=O)O)Cc3c2[nH]c2ccccc32)cc1CN1CCN(c2ccccc2F)CC1	–	IC50 [4]: 800 nM; IC50 [17]: 15000 nM
CCN(CC)CCOC(=O)c1ccc(NC(=O)c2cc(-c3cccc4ccccc34)nc3ccccc23)cc1	inactive	–
Cc1ccc(-c2cc(C(=O)NCC(C)(C)CNC(=O)c3cc(-c4ccc(C)o4)nc4ccccc34)c3ccccc3n2)o1	inactive	–
C=C1NN(c2nc(-c3cccc([N+](=O)[O-])c3)cs2)C(=O)/C1=N/Nc1ccc(Cl)cc1C(=O)c1ccccc1	Insoluble	–
CC(C)N(CCCNC(=O)c1ccc2c(c1)N(Cc1c(F)cccc1Cl)C(=O)CS2)Cc1ccccc1	Active	–
CCC(=O)N1N=C(c2ccc(C3=NN(C(=O)CC)[C@H](c4cccc(OC)c4OC)C3)cc2)C[C@H]1c1cccc(OC)c1OC	Insoluble	–
O=C(COc1ccccc1-c1ccccc1)N1CCN(S(=O)(=O)c2ccc3c(c2)OCCO3)CC1	inactive	–
CCn1c2ccccc2c2cc(NC(=O)CN3CCN(S(=O)(=O)c4ccc(OC)cc4)CC3)ccc21	inactive	–
Cc1ccc(-n2c(SCC(=O)N/N=C\c3cccc(Oc4ccccc4)c3)nnc2-c2ccc(Cl)cc2)cc1	inactive	–
CCn1c2ccccc2c2cc(NC(=O)CN3CCN(S(=O)(=O)c4cc(Cl)ccc4Cl)CC3)ccc21	inactive	–
COc1ccc([C@H]2N[C@H](C(=O)O)Cc3c2[nH]c2ccccc32)cc1CN1CCN(c2ccccc2F)CC1	–	IC50 [4]: 6 nM; IC50 [17]: 0.4 nM
O=C(COC(=O)c1cccc(Oc2ccccc2)c1)COC(=O)c1cccc(Oc2ccccc2)c1	inactive	–
CN1C(=O)/C(=C/c2ccccc2Cl)Sc2ccc(C(=O)N3CCN(Cc4ccc5c(c4)OCO5)CC3)cc21	inactive	–
COc1ccc(S(=O)(=O)N2CCN([C@H](C)C(=O)Nc3ccccc3-c3ccccc3)CC2)cc1	inactive	–
COc1cc2c(cc1OC)-c1cc(NCCN3CCN(C(=O)c4ccc(F)cc4)CC3)nc(=O)n1CC2	inactive	–
FC(F)(F)c1cccc(N2CCN(Cn3nc(COc4ccccc4)n(-c4ccccc4)c3=S)CC2)c1	Toxic	–
CN1C(=O)/C(=C/c2ccccc2F)Sc2ccc(C(=O)N3CCN(Cc4ccc5c(c4)OCO5)CC3)cc21	inactive	–
COc1ccccc1N(C)S(=O)(=O)c1ccc(C(=O)Nc2ccc(N(c3ccccc3)C(C)C)cc2)cc1	Active	–
CCN1C(=O)c2ccccc2[C@H]1Nc1ccc(C(=O)N2CCN(C/C=C/c3ccccc3)CC2)cc1	inactive	–
